In ChEMBL document CHEMBL2331355, “Synthesis, structure activity relationship and mode of action of 3-substitutedphenyl-1-(2,2,8,8-tetramethyl-3,4,9,10-tetrahydro-2H,8H-pyrano[2,3-f]chromen-6-yl)-propenones as novel anticancer agents in human leukaemia HL-60 cells” (Eur J Med Chem, 2013):

Experiments:
Assay type in all cases: functional
Caco-2 = test: Growth inhibition of human Caco2 cells at 50 uM after 48 hrs by MTT assay; settings: Caco-2, 48 h, read-out: GI
In short: (§1)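 Single-concentration MTT screen at 50 µM over 48 h in 96-well plates. Compounds giving >50% inhibition were rescreened at 30 µM. OD read at 570 nm, reference 620 nm. Result expressed as % growth inhibition versus untreated control. Mitomycin C, adriamycin or 5-fluorouracil used as positive controls. Mean ± SD of three independent experiments.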

MDA-MB-435 = test: Growth inhibition of human MDA-MB-435 cells at 50 uM after 48 hrs by MTT assay; settings: MDA-MB-435, 48 h, read-out: GI; in short: as §1
MIA PaCa-2 = test: Growth inhibition of human MIAPaCa2 cells at 50 uM after 48 hrs by MTT assay; settings: MIA PaCa-2, 48 h, read-out: GI; in short: as §1
ASPC1 = test: Growth inhibition of human AsPC1 cells at 50 uM after 48 hrs by MTT assay; settings: ASPC1, 48 h, read-out: GI; in short: as §1
HL-60 = test: Growth inhibition of human HL60 cells at 50 uM after 48 hrs by MTT assay; settings: HL-60, 48 h, read-out: GI; in short: as §1
MCF7 = test: Growth inhibition of human MCF7 cells at 50 uM after 48 hrs by MTT assay; settings: MCF7, 48 h, read-out: GI; in short: as §1
PC-3 [1] = test: Growth inhibition of human PC3 cells at 50 uM after 48 hrs by MTT assay; settings: PC-3, 48 h, read-out: GI; in short: as §1
PC-3 [2] = test: Growth inhibition of human PC3 cells at 10 uM after 48 hrs by MTT assay; settings: PC-3, 48 h, read-out: GI
In short: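 MTT assay. Suspension or adherent cells were exposed to compound for 48 h. OD was read at 570 nm (reference 620 nm), with untreated control OD set as 100% viability. Results are percent growth inhibition, mean ± SD of three independent experiments.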

Structure (SMILES)	inhibition of growth at 50 µM (Caco-2) [%]	inhibition of growth at 50 µM (MDA-MB-435) [%]	inhibition of growth at 50 µM (MIA PaCa-2) [%]	inhibition of growth at 50 µM (ASPC1) [%]	inhibition of growth at 50 µM (HL-60) [%]	inhibition of growth at 50 µM (MCF7) [%]	inhibition of growth at 50 µM (PC-3 [1]) [%]	inhibition of growth at 10 µM (PC-3 [2]) [%]
CC1(C)CCc2cc(C(=O)/C=C/c3ccccc3Cl)c3c(c2O1)CCC(C)(C)O3	11	33	31	15	41	9	52	–
CO[C@@]12[C@H](COC(N)=O)C3=C(C(=O)C(C)=C(N)C3=O)N1C[C@@H]1N[C@@H]12 [MITOMYCIN]	–	–	–	–	–	–	–	68
COc1ccc(OC)c(/C=C/C(=O)c2cc3c(c4c2OC(C)(C)CC4)OC(C)(C)CC3)c1	23	52	17	2	27	15	36	–
CC1(C)CCc2cc(C(=O)/C=C/c3ccccc3)c3c(c2O1)CCC(C)(C)O3	34	47	24	17	32	14	51	–
CC(=O)c1cc2c(c3c1OC(C)(C)CC3)OC(C)(C)CC2	20	2	25	5	25	18	19	–
CC1(C)CCc2cc(C(=O)/C=C/c3cccc(Cl)c3)c3c(c2O1)CCC(C)(C)O3	31	54	24	24	60	16	59	–
